Results reported in ChEMBL document CHEMBL1141617, “Synthesis and evaluation of antitumoral activity of ester and amide derivatives of 2-arylamino-6-trifluoromethyl-3-pyridinecarboxylic acids” (2008).

How the values were obtained:
Format in all cases: functional
RXF 393 = experiment: Growth inhibition of human RXF393 cells; conditions: for TGI: read-out: Log TGI (converted)
Outline: (§1)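 NCI 60 human tumour cell line panel grown in RPMI1640 with 5% fetal calf serum and 2 mM L-glutamine. Cells seeded at a density set by each line's growth characteristics and preincubated 24 h. Compounds added in DMSO at 10^-4 to 10^-8 M (five 10-fold dilutions) and left 48 h continuously. Growth read by sulforhodamine B protein stain. GI50 is the molar concentration giving 50% net growth inhibition.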

A498 = experiment: Growth inhibition of human A498 cells; outline: as §1
NCI-H522 = experiment: Growth inhibition of human NCI-H522 cells; conditions: for TGI: read-out: Log TGI (converted); outline: as §1
OVCAR-5 = experiment: Growth inhibition of human OVCAR5 cells; outline: as §1
CAKI-1 = experiment: Growth inhibition of human CAKI1 cells; outline: as §1
UO-31 = experiment: Growth inhibition of human UO31 cells; outline: as §1
LOX IMVI = experiment: Growth inhibition of human LOXIMVI cells; outline: as §1
SK-MEL-5 = experiment: Growth inhibition of human SK-MEL5 cells; conditions: for TGI: read-out: Log TGI (converted); outline: as §1
HOP-92 = experiment: Growth inhibition of human HOP92 cells; conditions: for TGI: read-out: Log TGI (converted); outline: as §1
CCRF-CEM = experiment: Growth inhibition of human CCRF-CEM cells; outline: as §1
K562 = experiment: Growth inhibition of human K562 cells; outline: as §1
MOLT-4 = experiment: Growth inhibition of human MOLT4 cells; conditions: for TGI: read-out: Log TGI (converted); outline: as §1
HL-60 = experiment: Growth inhibition of human HL60 cells; outline: as §1
SR = experiment: Growth inhibition of human SR cells; outline: as §1
EKVX = experiment: Growth inhibition of human EKVX cells; outline: as §1
SK-OV-3 = experiment: Growth inhibition of human SKOV3 cells; outline: as §1
ACHN = experiment: Growth inhibition of human ACHN cells; outline: as §1
MDA-MB-231 = experiment: Growth inhibition of human MDA-MB-231 cells; conditions: for TGI: read-out: Log TGI (converted); outline: as §1
RPMI-8226 = experiment: Growth inhibition of human RPMI8226 cells; outline: as §1
HCC 2998 = experiment: Growth inhibition of human HCC2998 cells; conditions: for TGI: read-out: Log TGI (converted); outline: as §1
HCT-116 = experiment: Growth inhibition of human HCT116 cells; outline: as §1
IGROV-1 = experiment: Growth inhibition of human IGROV1 cells; outline: as §1
PC-3 = experiment: Growth inhibition of human PC3 cells; outline: as §1
T47D = experiment: Growth inhibition of human T47D cells; conditions: for TGI: read-out: Log TGI (converted); outline: as §1
[1] = Growth inhibition of human H23 cells; conditions: NCI-H23; outline: as §1
SNB-75 = experiment: Growth inhibition of human SNB75 cells; outline: as §1
UACC-62 = experiment: Growth inhibition of human UACC62 cells; outline: as §1
OVCAR-4 = experiment: Growth inhibition of human OVCAR4 cells; outline: as §1
NCI-H226 = experiment: Growth inhibition of human NCI-H226 cells; outline: as §1
[2] = Growth inhibition of human NCI-322M cells; outline: as §1
Hs-578T = experiment: Growth inhibition of human HS578T cells; conditions: for TGI: read-out: Log TGI (converted); outline: as §1
COLO 205 = experiment: Growth inhibition of human COLO205 cells; outline: as §1
NCI-H460 = experiment: Growth inhibition of human NCI-H460 cells; outline: as §1
SK-MEL-2 = experiment: Growth inhibition of human SKMEL2 cells; outline: as §1
UACC-257 = experiment: Growth inhibition of human UACC257 cells; outline: as §1
MCF7 = experiment: Growth inhibition of human MCF7 cells; outline: as §1
[3] = Growth inhibition of human ADR-RES cells; outline: as §1
OVCAR-3 = experiment: Growth inhibition of human OVCAR-3 cells; outline: as §1
KM12 = experiment: Growth inhibition of human KM12 cells; outline: as §1

Q: For `COc1cccc(NC(=O)c2ccc(C(F)(F)F)nc2Nc2ccc(Cl)cc2C)c1`, which GI50 (RXF 393) is on record?
A: 1.17 µM

Q: And the GI50 (A498)?
A: 1.66 µM

Q: And the GI50 (NCI-H522)?
A: 1.29 µM

Q: What about the TGI (NCI-H522) of the same compound?
A: 7.24 µM

Q: And the GI50 (OVCAR-5)?
A: 2.51 µM

Q: And the GI50 (CAKI-1)?
A: 2.75 µM

Q: What about the GI50 (UO-31) of the same compound?
A: 1.45 µM

Q: And the TGI (UO-31; read-out: Log TGI (converted))?
A: 8.32 µM

Q: Which results are given for `COc1cc(NC(=O)c2ccc(C(F)(F)F)nc2Nc2cc(Cl)ccc2C)cc(OC)c1OC`?
A: GI50 (LOX IMVI): 0.724 µM; TGI (LOX IMVI; read-out: Log TGI (converted)): 2.4 µM; GI50 (SK-MEL-5): 1.17 µM; TGI (SK-MEL-5): 10 µM; GI50 (HOP-92): < 0.01 µM; TGI (HOP-92): 1.66 µM; GI50 (CCRF-CEM): < 0.01 µM; GI50 (K562): 0.676 µM; GI50 (MOLT-4): < 0.01 µM; TGI (MOLT-4): 0.0417 µM; GI50 (HL-60): 0.0229 µM; LC50 (HL-60): 7.24 µM; TGI (HL-60; read-out: Log TGI (converted)): 1.62 µM; GI50 (SR): 0.0186 µM; TGI (SR; read-out: Log TGI (converted)): 0.302 µM; GI50 (EKVX): 2.75 µM; GI50 (SK-OV-3): 2.04 µM; GI50 (A498): 2.34 µM; GI50 (ACHN): 1.78 µM; GI50 (MDA-MB-231): 1.66 µM; TGI (MDA-MB-231): 8.91 µM; GI50 (RPMI-8226): 0.457 µM; GI50 (NCI-H522): 2.29 µM; TGI (NCI-H522): 7.41 µM; GI50 (HCC 2998): < 0.01 µM; TGI (HCC 2998): 5.37 µM; GI50 (HCT-116): 2.51 µM; GI50 (IGROV-1): 0.407 µM; GI50 (PC-3): 1.2 µM; TGI (PC-3; read-out: Log TGI (converted)): 5.37 µM; GI50 (T47D): 2.14 µM; TGI (T47D): 9.55 µM; GI50 (CAKI-1): 2.4 µM; GI50 [1]: 2.19 µM; GI50 (SNB-75): 1.07 µM; GI50 (UACC-62): 0.955 µM; GI50 (OVCAR-4): 1.74 µM

Q: What does the source list for `Cc1ccc(Cl)cc1Nc1nc(C(F)(F)F)ccc1C(N)=O`?
A: GI50 (NCI-H226): 1.45 µM; TGI (NCI-H226; read-out: Log TGI (converted)): 9.77 µM; GI50 [2]: 2.04 µM; GI50 (LOX IMVI): 2.24 µM; GI50 (SK-MEL-5): 1.91 µM; TGI (SK-MEL-5): 6.61 µM; GI50 (Hs-578T): 0.813 µM; TGI (Hs-578T): 3.98 µM

Q: For `COc1cccc(OC(=O)c2ccc(C(F)(F)F)nc2Nc2cc(Cl)ccc2C)c1`, which GI50 (Hs-578T) is on record?
A: 1.23 µM

Q: And the TGI (Hs-578T)?
A: 4.79 µM

Q: What about the GI50 (HOP-92) of the same compound?
A: 1.62 µM

Q: What about the TGI (HOP-92) of the same compound?
A: 6.92 µM

Q: And the GI50 (CCRF-CEM)?
A: 2.14 µM

Q: And the TGI (CCRF-CEM; read-out: Log TGI (converted))?
A: 5.13 µM

Q: What about the GI50 (K562) of the same compound?
A: 3.09 µM

Q: And the TGI (K562; read-out: Log TGI (converted))?
A: 9.33 µM

Q: And the GI50 (MOLT-4)?
A: 3.09 µM

Q: What about the TGI (MOLT-4) of the same compound?
A: 7.94 µM

Q: What about the GI50 (RXF 393) of the same compound?
A: 0.245 µM

Q: What about the TGI (RXF 393) of the same compound?
A: 0.977 µM

Q: For `Cc1ccc(Cl)cc1Nc1nc(C(F)(F)F)ccc1C(=O)Nc1cccc(C(F)(F)F)c1`, which GI50 (SK-MEL-5) is on record?
A: 2.19 µM

Q: And the TGI (SK-MEL-5)?
A: 4.47 µM

Q: What about the GI50 (HOP-92) of the same compound?
A: 2.19 µM

Q: And the TGI (HOP-92)?
A: 8.71 µM

Q: What about the GI50 (CCRF-CEM) of the same compound?
A: 2.82 µM

Q: And the GI50 (MOLT-4)?
A: 2.75 µM

Q: And the TGI (MOLT-4)?
A: 10 µM

Q: What about the GI50 (RXF 393) of the same compound?
A: 2.69 µM

Q: What about the TGI (RXF 393) of the same compound?
A: 7.94 µM

Q: What about the GI50 (COLO 205) of the same compound?
A: 1.74 µM

Q: What about the TGI (COLO 205; read-out: Log TGI (converted)) of the same compound?
A: 3.39 µM

Q: And the GI50 (SK-OV-3)?
A: 1.74 µM

Q: What about the TGI (SK-OV-3; read-out: Log TGI (converted)) of the same compound?
A: 5.5 µM

Q: And the GI50 (A498)?
A: 2.95 µM

Q: What about the TGI (A498; read-out: Log TGI (converted)) of the same compound?
A: 8.51 µM

Q: What about the GI50 (MDA-MB-231) of the same compound?
A: 2.29 µM

Q: What about the TGI (MDA-MB-231) of the same compound?
A: 9.55 µM

Q: What about the GI50 (RPMI-8226) of the same compound?
A: 2.34 µM

Q: What about the GI50 (NCI-H460) of the same compound?
A: 2.82 µM

Q: And the TGI (NCI-H460; read-out: Log TGI (converted))?
A: 10 µM

Q: What about the GI50 (NCI-H522) of the same compound?
A: 1.78 µM

Q: And the TGI (NCI-H522)?
A: 6.31 µM

Q: What about the GI50 (HCC 2998) of the same compound?
A: 1.78 µM

Q: And the TGI (HCC 2998)?
A: 4.47 µM

Q: What about the GI50 (HCT-116) of the same compound?
A: 2.4 µM

Q: What about the GI50 (SK-MEL-2) of the same compound?
A: 2.45 µM

Q: What about the TGI (SK-MEL-2; read-out: Log TGI (converted)) of the same compound?
A: 6.61 µM

Q: And the GI50 (UACC-257)?
A: 2.95 µM

Q: And the TGI (UACC-257; read-out: Log TGI (converted))?
A: 8.32 µM

Q: And the GI50 (IGROV-1)?
A: 1.7 µM

Q: What about the GI50 (PC-3) of the same compound?
A: 2.09 µM

Q: What about the GI50 (MCF7) of the same compound?
A: 2.51 µM

Q: What about the TGI (MCF7; read-out: Log TGI (converted)) of the same compound?
A: 9.55 µM

Q: And the GI50 [3]?
A: 2.14 µM

Q: And the TGI ([3]; read-out: Log TGI (converted))?
A: 7.59 µM

Q: And the GI50 (T47D)?
A: 2.24 µM

Q: What about the TGI (T47D) of the same compound?
A: 8.91 µM

Q: For `Cc1ccc(Cl)cc1Nc1nc(C(F)(F)F)ccc1C(=O)N1CCN(c2ccc(F)cc2)CC1`, which GI50 (IGROV-1) is on record?
A: 0.132 µM

Q: What about the GI50 (CAKI-1) of the same compound?
A: 1.51 µM

Q: What about the GI50 (SNB-75) of the same compound?
A: < 0.01 µM

Q: For `COc1cc(NC(=O)c2ccc(C(F)(F)F)nc2Nc2ccc(Cl)cc2C)cc(OC)c1OC`, which GI50 (OVCAR-3) is on record?
A: 2.4 µM

Q: And the GI50 (CCRF-CEM)?
A: 1.58 µM

Q: What about the GI50 (HL-60) of the same compound?
A: 1.74 µM

Q: And the GI50 (KM12)?
A: 1.55 µM

Q: And the GI50 (NCI-H522)?
A: 1.62 µM

Q: What about the GI50 (HCC 2998) of the same compound?
A: 1.91 µM

Q: And the TGI (HCC 2998)?
A: 5.62 µM

Q: And the GI50 (IGROV-1)?
A: 0.955 µM

Q: What about the GI50 (PC-3) of the same compound?
A: 1.86 µM

Q: And the GI50 (T47D)?
A: 2.45 µM

Q: And the GI50 [1]?
A: 2.19 µM
